What was measured:
[1] = molecular target: actin (Oryctolagus cuniculus, UniProt P68135); test: spontaneous polymerization of actin alone; format: biochemical; conditions: concentrations up to 50 μM
[2] = molecular target: T1, mDia1-FH2 (Mus musculus, UniProt O08808); test: pyrene-actin polymerization assay, actin assembly by mDia1-FH2; format: biochemical
Summary of the method: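 Recombinant mouse mDia1 FH2 domain (aa 748–1175) at 2.5 nM with 4 μM actin (5% pyrene-labelled), across a range of test compound concentrations. Polymerization followed by pyrene fluorescence (emission 410 nm). Signal corrected for quenching by the test compound. Dose-response curves calculated from the polymerization curves give IC50 and Hill coefficient.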

[3] = molecular target: T2, mDia3-FH2 (Mus musculus, UniProt O70566); test: pyrene-actin polymerization assay, actin assembly by mDia3-FH2; format: biochemical; conditions: at any concentration tested
T2 sequence (O70566 625-1025 limits assumed): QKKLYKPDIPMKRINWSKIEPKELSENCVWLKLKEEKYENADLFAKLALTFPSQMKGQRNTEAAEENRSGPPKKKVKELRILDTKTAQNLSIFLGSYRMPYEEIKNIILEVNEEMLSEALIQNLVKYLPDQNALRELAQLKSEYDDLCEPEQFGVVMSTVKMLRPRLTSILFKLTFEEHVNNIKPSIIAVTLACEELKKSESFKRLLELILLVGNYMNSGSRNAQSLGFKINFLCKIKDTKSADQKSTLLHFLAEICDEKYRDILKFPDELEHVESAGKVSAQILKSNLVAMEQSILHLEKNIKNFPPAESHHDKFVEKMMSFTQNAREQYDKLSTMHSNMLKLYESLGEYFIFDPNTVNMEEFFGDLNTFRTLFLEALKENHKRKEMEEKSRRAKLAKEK
Summary of the method: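 Pyrene-actin polymerization (emission 410 nm) with mDia3-FH2 in two formats: 10 nM mDia3-FH2 in test compound titrations for dose-response curves (IC50, Hill coefficient), and 2.5 nM mDia3-FH2 with or without 50 μM test compound. Fluorescence corrected for compound quenching.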

[4] = molecular target: INF2-(FH1-FH2) (Mus musculus, UniProt Q0GNC1); test: pyrene-actin polymerization assay, actin assembly by INF2; format: biochemical; conditions: at saturating concentrations
Chain of INF2-(FH1-FH2) (Q0GNC1 589-979 limits assumed): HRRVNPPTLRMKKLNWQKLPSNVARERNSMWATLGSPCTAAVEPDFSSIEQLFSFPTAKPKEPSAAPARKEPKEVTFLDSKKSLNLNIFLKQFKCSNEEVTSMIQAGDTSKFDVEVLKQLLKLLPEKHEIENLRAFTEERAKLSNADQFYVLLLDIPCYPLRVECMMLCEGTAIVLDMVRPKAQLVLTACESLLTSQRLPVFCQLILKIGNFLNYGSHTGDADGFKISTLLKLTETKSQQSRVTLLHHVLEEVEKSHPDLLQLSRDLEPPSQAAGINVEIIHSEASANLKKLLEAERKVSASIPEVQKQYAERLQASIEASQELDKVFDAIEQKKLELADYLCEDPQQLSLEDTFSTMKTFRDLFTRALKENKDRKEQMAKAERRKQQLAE
Summary of the method: (§1)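 Pyrene-actin polymerization (emission read at 410 nm) driven by 2.5 nM mDia2-FH2, 20 nM INF2-(FH1-FH2) or 200 nM FRL1-(FH1-FH2), with the test compound titrated. Fluorescence corrected for compound quenching. Dose-response curves derived from the polymerization traces give IC50 and Hill coefficient.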

[5] = molecular target: mDia2-FH2 (Mus musculus, UniProt Q9Z207); test: pyrene-actin polymerization assay, actin assembly by mDia2-FH2; format: biochemical; conditions: potency and Hill coefficients
Chain of mDia2-FH2 (Q9Z207 615-1013 limits assumed): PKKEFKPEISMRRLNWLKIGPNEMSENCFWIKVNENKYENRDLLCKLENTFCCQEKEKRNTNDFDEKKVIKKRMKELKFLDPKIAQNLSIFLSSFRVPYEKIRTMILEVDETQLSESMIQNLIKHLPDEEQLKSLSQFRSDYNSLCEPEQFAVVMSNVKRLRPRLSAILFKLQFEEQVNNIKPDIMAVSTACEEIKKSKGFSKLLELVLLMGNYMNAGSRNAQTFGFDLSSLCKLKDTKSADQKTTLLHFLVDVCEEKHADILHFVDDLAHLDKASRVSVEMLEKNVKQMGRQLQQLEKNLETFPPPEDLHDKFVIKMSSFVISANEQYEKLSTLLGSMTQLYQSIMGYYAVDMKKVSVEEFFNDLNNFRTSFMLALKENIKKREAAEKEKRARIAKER
Summary of the method: as §1

[6] = molecular target: T2, mDia3-FH2; test: equilibrium dialysis, direct binding to mDia3-FH2
[7] = molecular target: T1, mDia1-FH2; test: equilibrium dialysis, direct binding to mDia1-FH2
[8] = molecular target: T3, FRL1-(FH1-FH2) (Mus musculus, UniProt Q9JL26); test: pyrene-actin polymerization assay, actin assembly by FRL1; format: biochemical; conditions: at 50 μM
T3 sequence (Q9JL26 627-1018 limits assumed): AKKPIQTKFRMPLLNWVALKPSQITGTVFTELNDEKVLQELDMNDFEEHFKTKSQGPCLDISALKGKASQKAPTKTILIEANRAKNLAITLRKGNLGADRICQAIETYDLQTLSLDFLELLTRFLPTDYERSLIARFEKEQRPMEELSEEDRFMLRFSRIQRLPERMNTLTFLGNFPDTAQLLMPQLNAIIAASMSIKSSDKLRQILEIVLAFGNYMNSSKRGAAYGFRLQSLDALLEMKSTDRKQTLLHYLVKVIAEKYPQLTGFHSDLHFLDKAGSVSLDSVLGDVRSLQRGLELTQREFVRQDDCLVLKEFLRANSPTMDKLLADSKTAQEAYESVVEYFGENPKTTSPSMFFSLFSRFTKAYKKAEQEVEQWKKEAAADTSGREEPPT
Summary of the method: as §1

T1 sequence (O08808 748-1175): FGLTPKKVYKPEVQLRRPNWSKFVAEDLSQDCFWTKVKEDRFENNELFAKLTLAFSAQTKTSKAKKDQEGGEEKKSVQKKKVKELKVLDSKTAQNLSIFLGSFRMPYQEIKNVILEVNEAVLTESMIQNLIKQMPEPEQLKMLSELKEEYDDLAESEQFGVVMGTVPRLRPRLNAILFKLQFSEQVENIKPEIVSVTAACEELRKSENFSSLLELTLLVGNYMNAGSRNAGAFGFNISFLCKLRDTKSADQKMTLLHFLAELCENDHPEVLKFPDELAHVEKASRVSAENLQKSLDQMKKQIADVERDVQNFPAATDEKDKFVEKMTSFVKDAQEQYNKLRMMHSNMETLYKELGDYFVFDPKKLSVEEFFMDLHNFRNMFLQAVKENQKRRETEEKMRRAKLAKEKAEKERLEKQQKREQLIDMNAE

Structure (SMILES) | inhibitory effect toward polymerization of actin alone [1] | Hill coefficient, inhibition of actin assembly by mDia1-FH2 [2] | IC50 [2] [nM] | inhibitory activity toward actin assembly by mDia3-FH2 (in words) [3] | maximal inhibition of INF2 activity [4] [%] | inhibition of filament assembly by mDia2-FH2 compared with mDia1-FH2 (in words) [5] | binding to mDia3-FH2 by equilibrium dialysis [6] | binding to mDia1-FH2 by equilibrium dialysis [7] | inhibition of FRL1 [8]
O=S(=O)(O)c1cc(O)c2c(N=Nc3c(S(=O)(=O)O)cc4cc(S(=O)(=O)O)cc(O)c4c3O)cc(S(=O)(=O)O)cc2c1 [compound 1, 2-(8-hydroxy-3,6-disulfo-1-naphthylazo)-1,8-dihydroxy-naphthalene-3,6-disulfonic acid] | Neither 1 nor 2 shows any inhibitory effect | 2.4 | 490 |  |  |  |  |  | 
Nc1ccc(Br)cc1-c1nc2ccccc2[nH]c1=O [compound 2, 3-(2-amino-5-bromophenyl)-1H-quinoxalin-2-one] | Neither 1 nor 2 shows any inhibitory effect | 7.6 | 2100 | no inhibitory activity | ≤ 75 | comparable | no binding | effectively retained 2 in a dose-dependent manner | incomplete
